Experimental data: ChEMBL document CHEMBL1132199, “Carboxy-substituted cinnamides: a novel series of potent, orally active LTB4 receptor antagonists” (J Med Chem, 1999)

Assays:
Leukotriene B4 receptor [1] = target: T1, Leukotriene B4 receptor (Homo sapiens, UniProt Q9NPC1+Q15722); test: In vitro leukotriene B4 receptor binding potency determined by displacement of [3H]- LTB4 from human neutrophils (PMNs)
Outline: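 Intact human neutrophils from citrated venous blood (HESPAN sedimentation, Ficoll-Paque, hypotonic lysis), 3 × 10⁶ cells in HBSS with 0.5 nM [³H]LTB₄ and compound, 20 min at 0 °C. Bound label collected by filtration, filters washed with ice-cold HBSS, then scintillation-counted. Nonspecific binding taken with 300 nM LTB₄. Compound stocks 10 mM in DMSO, final DMSO 0.35%.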

Mus musculus [2] = test: Inhibition of Arachidonic acid (AA)-induced ear edema was determined at dosing of 0.5 hr challenge; expressed as myeloperoxide activity (MPO) at 0.1 mg/kg; 21/15; type: functional
Leukotriene B4 receptor [3] = target: T1, Leukotriene B4 receptor; test: LTB4 receptor antagonistic activity as inhibition of LTB4-induced [Ca2+] release from human PMNs; type: functional
Outline: (§1)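 Human neutrophils from citrated venous blood (HESPAN sedimentation, centrifugal elutriation) loaded with 0.2 μM Fura-2 AM for 30 min at 37 °C, then held at 2 × 10⁶ cells/mL. Ca²⁺ and Mg²⁺ added back at 37 °C; compound given 40 s before 1 nM LTB₄; fluorescence change followed. Ki = IC50/(1 + [LTB₄]/EC50 of LTB₄). Final DMSO 0.35%.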

Mus musculus [4] = test: Inhibition of Arachidonic acid (AA)-induced ear edema was determined at dosing of 0.5 hr challenge; expressed as myeloperoxide activity (MPO) at 1 mg/kg; 24/24; type: functional
Mus musculus [5] = test: Inhibition of Arachidonic acid (AA)-induced ear edema was determined at dosing of 0.5 h challenge; expressed as myeloperoxide activity (MPO) at 3 mg/kg; 39/58; type: functional
Mus musculus [6] = test: Inhibition of Arachidonic acid (AA)-induced ear edema was determined at dosing of 17 hr challenge; expressed as myeloperoxide activity (MPO) at 10 mg/kg; 40/55; type: functional
Mus musculus [7] = test: Inhibition of Arachidonic acid (AA)-induced ear edema was determined at dosing of 17 hr challenge; expressed as myeloperoxide activity (MPO) at 3 mg/kg; 25/12; type: functional
Mus musculus [8] = test: Inhibition of Arachidonic acid (AA)-induced ear edema was determined at dosing of 17 hr challenge; expressed as myeloperoxide activity (MPO) at 10 mg/kg; 1/1; type: functional
Mus musculus [9] = test: Inhibition of Arachidonic acid (AA)-induced ear edema was determined at dosing of 17 hr challenge; expressed as myeloperoxide activity (MPO) at 10 mg/kg; 27/0; type: functional
Mus musculus [10] = test: Inhibition of Arachidonic acid (AA)-induced ear edema was determined at dosing of 17 hr challenge; expressed as myeloperoxide activity (MPO) at 3 mg/kg; 44/53; type: functional
Mus musculus [11] = test: Inhibition of Arachidonic acid (AA)-induced ear edema was determined at dosing of 0.5 hr challenge; expressed as myeloperoxide activity (MPO) at 3 mg/kg; 45/53; type: functional
Mus musculus [12] = test: Inhibition of Arachidonic acid (AA)-induced ear edema was determined at dosing of 17 hr challenge; expressed as myeloperoxide activity (MPO) at 10 mg/kg; 59/67; type: functional
Mus musculus [13] = test: Inhibition of Arachidonic acid (AA)-induced ear edema was determined at dosing of 0.5 h challenge; expressed as myeloperoxide activity (MPO) at 1 mg/kg; 32/38; type: functional
Mus musculus [14] = test: Inhibition of Arachidonic acid (AA)-induced ear edema was determined at dosing of 0.5 hr challenge; expressed as myeloperoxide activity (MPO) at 1 mg/kg; 26/32; type: functional
Mus musculus [15] = test: Inhibition of Arachidonic acid (AA)-induced ear edema was determined at dosing of 17 hr challenge; expressed as myeloperoxide activity (MPO) at 3 mg/kg; 34/15; type: functional
Mus musculus [16] = test: Inhibition of Arachidonic acid (AA)-induced ear edema was determined at dosing of 17 hr challenge; expressed as myeloperoxide activity (MPO) at 10 mg/kg; 46/54; type: functional
Mus musculus [17] = test: Inhibition of Arachidonic acid (AA)-induced ear edema was determined at dosing of 0.5 hr challenge; expressed as myeloperoxide activity (MPO) at 3 mg/kg; 52/58; type: functional
Mus musculus [18] = test: Inhibition of Arachidonic acid (AA)-induced ear edema was determined at dosing of 17 hr challenge; expressed as myeloperoxide activity (MPO) at 10 mg/kg; 0/0; type: functional
Mus musculus [19] = test: Inhibition of Arachidonic acid (AA)-induced ear edema was determined at dosing of 0.5 hr challenge; expressed as myeloperoxide activity (MPO) at 0.1 mg/kg; 41/49; type: functional
Mus musculus [20] = test: Inhibition of Arachidonic acid (AA)-induced ear edema was determined at dosing of 0.5 hr challenge; expressed as myeloperoxide activity (MPO) at 3 mg/kg; 56/71; type: functional
Mus musculus [21] = test: Inhibition of Arachidonic acid (AA)-induced ear edema was determined at dosing of 0.5 hr challenge; expressed as myeloperoxide activity (MPO) at 1 mg/kg; 50/67; type: functional
Mus musculus [22] = test: Inhibition of Arachidonic acid (AA)-induced ear edema was determined at dosing of 17 hr challenge; expressed as myeloperoxide activity (MPO) at 10 mg/kg; 27/31; type: functional
Mus musculus [23] = test: Inhibition of Arachidonic acid (AA)-induced ear edema was determined at dosing of 0.5 hr AA challenge; expressed as myeloperoxide activity (MPO) at 1 mg/kg; 14/0; type: functional
Mus musculus [24] = test: Inhibition of Arachidonic acid (AA)-induced ear edema was determined at dosing of) 17 hr challenge; expressed as myeloperoxide activity (MPO) at 10 mg/kg; 33/2; type: functional
Mus musculus [25] = test: Inhibition of Arachidonic acid (AA)-induced ear edema was determined at dosing of 17 hr challenge; expressed as myeloperoxide activity (MPO) at 10 mg/kg; 19/30; type: functional
[26] = target: Leukotriene B4 receptor 1 (Homo sapiens, UniProt Q15722); test: Leukotriene B4 receptor antagonistic activity was measured by the inhibition of LTB4 induced [Ca2+] release from human PMNs; type: functional; outline: as §1
Mus musculus [27] = test: Inhibition of Arachidonic acid (AA)-induced ear edema was determined at dosing of 17 h challenge; expressed as myeloperoxide activity (MPO) at 10 mg/kg; 55/55; type: functional
Mus musculus [28] = test: Inhibition of Arachidonic acid (AA)-induced ear edema was determined at dosing of 0.5 h challenge; expressed as myeloperoxide activity (MPO) at 1 mg/kg; 41/41; type: functional
Mus musculus [29] = test: Inhibition of Arachidonic acid (AA)-induced ear edema was determined at dosing of 17 hr challenge; expressed as myeloperoxide activity (MPO) at 3 mg/kg; 29/26; type: functional

Chain of Leukotriene B4 receptor 1 (Q15722 whole entry): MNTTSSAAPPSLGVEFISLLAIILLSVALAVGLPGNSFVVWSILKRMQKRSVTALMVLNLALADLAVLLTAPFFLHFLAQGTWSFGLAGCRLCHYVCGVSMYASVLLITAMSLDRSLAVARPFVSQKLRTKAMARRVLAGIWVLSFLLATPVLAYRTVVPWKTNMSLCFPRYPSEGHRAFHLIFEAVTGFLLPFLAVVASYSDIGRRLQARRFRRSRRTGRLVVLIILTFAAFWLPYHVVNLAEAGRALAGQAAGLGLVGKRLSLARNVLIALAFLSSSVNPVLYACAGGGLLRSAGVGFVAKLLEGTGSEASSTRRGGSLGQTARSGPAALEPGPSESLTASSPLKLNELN

| Structure (SMILES) | IC50 (Leukotriene B4 receptor [1]) [nM] | Ki (Leukotriene B4 receptor [3]) [nM] | other results |
| --- | --- | --- | --- |
| CCN(CC)C(=O)/C=C(\C)c1ccc(Oc2ccccc2)c(OCC(=O)O)c1 | 2400 |  |  |
| CCN(CC)C(=O)CC(C)c1ccc(OC(C)c2ccccc2)cc1 (stereo not drawn) | 4300 |  |  |
| CCN(CC)C(=O)/C=C(\C)c1ccc(OC(C)c2ccccc2)c(OCCC(=O)O)c1 (stereo not drawn) | 128 | 81 | Punch weight/MPO activity (Mus musculus [2]): 21; Punch weight/MPO activity (Mus musculus [4]): <24; Punch weight/MPO activity (Mus musculus [5]): <39; Punch weight/MPO activity (Mus musculus [6]): <40; Punch weight/MPO activity (Mus musculus [7]): <25 |
| CCN(CC)C(=O)/C=C(\C)c1ccc(SCc2ccccc2)c(OCC(=O)O)c1 | 34 | 26 | Punch weight/MPO activity (Mus musculus [8]): 1 |
| CCN(CC)C(=O)/C=C(\C)c1ccc(CCc2ccccc2)c(OCC(=O)O)c1 | 56 | 7.7 | Punch weight/MPO activity (Mus musculus [9]): 27 |
| CCN(CC)C(=O)/C=C(\C)c1ccc(OCc2c(F)cccc2F)c(CC(=O)O)c1 | 87 | 22 | Punch weight/MPO activity (Mus musculus [10]): 44; Punch weight/MPO activity (Mus musculus [11]): <45; Punch weight/MPO activity (Mus musculus [12]): <59; Punch weight/MPO activity (Mus musculus [13]): <32 |
| CCN(CC)C(=O)/C=C(\C)c1ccc(OCc2c(F)cccc2F)c(OCC(=O)O)c1 | 56 | 18 | Punch weight/MPO activity (Mus musculus [14]): <26; Punch weight/MPO activity (Mus musculus [15]): <34; Punch weight/MPO activity (Mus musculus [16]): <46; Punch weight/MPO activity (Mus musculus [17]): <52 |
| CCN(CC)C(=O)/C=C(\C)c1ccc(OCc2c(Cl)cccc2Cl)c(OCC(=O)O)c1 | 31 | 14 | Punch weight/MPO activity (Mus musculus [18]): 0 |
| CCN(CC)C(=O)/C=C(\C)c1ccc(OC(C)c2ccccc2)c(C(=O)O)c1 (stereo not drawn) | 884 |  |  |
| CCN(CC)C(=O)/C=C(\C)c1ccc(OC(C)c2ccccc2)c(OCC(=O)O)c1 (stereo not drawn) | 50 | 9.1 | Punch weight/MPO activity (Mus musculus [19]): <41; Punch weight/MPO activity (Mus musculus [20]): <56; Punch weight/MPO activity (Mus musculus [21]): <50; Punch weight/MPO activity (Mus musculus [22]): <27 |
| CCN(CC)C(=O)/C=C(\C)c1ccc(OC(C)c2ccccc2)c(O)c1 (stereo not drawn) | 420 |  |  |
| CCN(CC)C(=O)/C=C(\C)c1ccc(OC(c2ccccc2)c2ccccc2)c(OCC(=O)O)c1 | 64 | 5.2 | Punch weight/MPO activity (Mus musculus [23]): 14 |
| CCN(CC)C(=O)/C=C(\C)c1cc(OCC(=O)O)cc(OC(C)c2ccccc2)c1 (stereo not drawn) | 84 | 11.2 |  |
| C/C(=C\C(=O)N1CCCCC1)c1ccc(OC(C)c2ccccc2)cc1 (stereo not drawn) | 5800 |  |  |
| CCCN(CCC)C(=O)/C=C(\C)c1ccc(OC(C)c2ccccc2)cc1 (stereo not drawn) | 1400 |  |  |
| CCN(CC)C(=O)/C=C(\C)c1ccc(OCc2ccccc2Cl)c(OCC(=O)O)c1 | 67 | 16 | Punch weight/MPO activity (Mus musculus [24]): <33 |
| CCN(CC)C(=O)/C=C(\C)c1ccc(-c2ccccc2)cc1 | > 10000 |  |  |

| Structure (SMILES) | IC50 (Leukotriene B4 receptor [1]) [nM] | Ki (Leukotriene B4 receptor [3]) [nM] | other results |
| --- | --- | --- | --- |
| CCN(CC)C(=O)/C=C(\C)c1ccc(OC(C)C)cc1 | > 10000 |  |  |
| CCN(CC)C(=O)/C=C(\C)c1ccc(OCc2ccccc2F)c(OCC(=O)O)c1 | 119 | 27 | Punch weight/MPO activity (Mus musculus [25]): <19 |
| CCN(CC)C(=O)/C=C(\C)c1ccc(OCc2ccccc2)c(OCC(=O)O)c1 | 182 | 82 |  |
| COc1ccc(C(=O)O)cc1NC(=O)/C=C(\C)c1ccc(OC(C)c2ccccc2)cc1 (stereo not drawn) | > 10000 |  |  |
| CCN(CC)C(=O)/C=C(\C)c1ccc(OCc2ccccc2)cc1 | 7900 |  |  |
| CCNC(=O)/C=C(\C)c1ccc(OC(C)c2ccccc2)cc1 (stereo not drawn) | 2000 |  |  |
| CCN(CC)C(=O)/C=C(\C)c1ccc(OC(C)c2ccccc2)cc1OCC(=O)O (stereo not drawn) | 2225 |  |  |
| CCN(CC)C(=O)/C=C(\C)c1ccc(OC(C)c2ccccc2)c(OCCCC(=O)O)c1 (stereo not drawn) | 216 |  |  |
| CCN(CC)C(=O)/C=C(\C)c1ccc(OC(C)c2ccccc2)cc1 (stereo not drawn) | 744 |  |  |
| CCN(CC)C(=O)/C=C(\C)c1ccc(O[C@H](C)c2ccccc2)c(CC(=O)O)c1 | 536 |  |  |
| CCN(CC)C(=O)/C=C(\C)c1ccc(O[C@@H](C)c2ccccc2)c(CC(=O)O)c1 | 39 |  |  |
| CCN(CC)C(=O)/C=C/c1ccc(OC(C)c2ccccc2)cc1 (stereo not drawn) | 1600 |  |  |
| C/C(=C\C(=O)N(C)C)c1ccc(OC(C)c2ccccc2)cc1 (stereo not drawn) | 2100 |  |  |
| CCN(CC)C(=O)/C=C(\C)c1ccc(OC(C)c2ccccc2)c(CCC(=O)O)c1 (stereo not drawn) | 48 |  | Ki [26]: 9.5 nM |
| C/C(=C\C(=O)N(C(C)C)C(C)C)c1ccc(OC(C)c2ccccc2)cc1 (stereo not drawn) | 1100 |  |  |
| CCN(CC)C(=O)/C=C(\C)c1ccc(OC(C)c2ccccc2)c(CC(=O)O)c1 (stereo not drawn) | 81 | 9.5 | Punch weight/MPO activity (Mus musculus [27]): <55; Punch weight/MPO activity (Mus musculus [28]): <41; Punch weight/MPO activity (Mus musculus [29]): <29 |
